High-throughput results as filed in PubChem BioAssay.
This is one part of a sample in which hits are shown more often than they occur.
GASC1 inh: inhibitors of GASC-1 (KDM4C) histone demethylase, primary screen, biochemical, single concentration HTS. Lysine-specific demethylase 4C (Homo sapiens), Q9H3R0. GST-KDM4C 2-372, H3K9me3 peptide, LANCE TR-FRET. inhibition, % at 12.5 µM. 96,000 compounds, 0.15% hits;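 active = mean replicate inhibition above about 25%, with at least 55% of replicates also reaching it, limit read from the data, passing the limit was not always enough; inconclusive = only one of those two conditions met; inactive = neither condition met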
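Material: GST-tagged GASC-1 (JMJD2C) catalytic fragment, aa 2-372 / Quantity: enzyme final amount 10 nM / Medium: HEPES buffer, pH 7.5, plus ascorbate / Doses: one test concentration per compound / Incubation: 30 min reaction, 60 min detection, RT / Measured by: LANCE TR-FRET / Read-out: inhibition from TR-FRET ratio decrease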
IDH1 R132H inh: inhibitors of IDH1 R132H reductase, primary screen, biochemical, plate reader, single point. diaphorase/resazurin fluorescence, 60 min. inhibition, % at 10 µM. 70,000 compounds, 0.18% hits. AID 624101, 2012; in the data active = inhibition above about 34%; inconclusive = no clear call, values can overlap the other calls; inactive = below about 11%
Target sequence (O75874 whole entry R132H): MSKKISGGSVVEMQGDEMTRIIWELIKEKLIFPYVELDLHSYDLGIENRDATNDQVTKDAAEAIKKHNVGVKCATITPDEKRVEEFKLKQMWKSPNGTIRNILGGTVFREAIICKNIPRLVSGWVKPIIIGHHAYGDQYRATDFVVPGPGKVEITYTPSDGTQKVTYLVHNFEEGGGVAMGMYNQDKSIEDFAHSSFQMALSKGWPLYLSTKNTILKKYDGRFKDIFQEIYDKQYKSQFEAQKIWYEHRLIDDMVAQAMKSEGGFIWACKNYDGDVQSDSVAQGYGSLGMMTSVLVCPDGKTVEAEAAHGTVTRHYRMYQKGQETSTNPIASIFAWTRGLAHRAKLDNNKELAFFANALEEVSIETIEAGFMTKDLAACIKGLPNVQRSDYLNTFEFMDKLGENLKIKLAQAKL
T cruzi growth-1: T. cruzi intracellular proliferation inhibitors, primary screen, cell-based, beta-gal Tulahuen parasites, NIH3T3 host, luminescence | 77,000 compounds, 5.9% hits | inhibition, % at 8.34 µM | T. cruzi beta-gal in NIH3T3, GalScreen luminescence, 90 h;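 active = mean inhibition above about 93%, with at least 55% of replicates each passing it, limit read from the data, passing the limit was not always enough; inconclusive = only one of those two conditions holds; inactive = neither condition holds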
T cruzi growth-2: T. cruzi intracellular proliferation inhibitors, confirmation, cell-based, NIH3T3 host, beta-gal parasite, luminescence, cherry-pick | shares compounds with T cruzi growth-1 | T. cruzi beta-gal in NIH3T3, GalScreen luminescence, 90 h | inhibition, % at 8.35 µM | 5,600 compounds, 72% hits;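 active = mean replicate inhibition above about 95% and at least 55% of replicates individually reaching it, limit read from the data; inconclusive = only one of the two criteria is met; inactive = neither criterion is met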
T cruzi growth-3: inhibitors of intracellular T. cruzi replication, confirmation, NIH3T3 host cells, beta-gal parasites, cherry-pick, set 2. inhibition, % at 2.09 µM. T. cruzi beta-gal in NIH3T3, GalScreen luminescence, 90 h. shares compounds with T cruzi growth-1. 5,600 compounds, 21% hits;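 active = mean inhibition above about 95%, with at least 55% of replicates also reaching it, limit read from the data; inconclusive = meets just one of the two conditions; inactive = meets neither condition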
3T3 cytotox: cytotoxicity in mouse NIH/3T3 fibroblasts, confirmation, cytotoxicity control for T. cruzi proliferation inhibitor project, cell-based, cherry-pick, single point; shares compounds with T cruzi growth-1; NIH/3T3 viability, CellTiter-Glo ATP luminescence, 90 h; cytotoxicity (signal decrease), % at 8.35 µM; 5,600 compounds, 14% hits;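 active = mean signal decrease across replicates above about 35% based on untreated-well scatter, with enough replicates individually passing, limit read from the data; inconclusive = no rule stated though some were filed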
3T3 cytotox 2: NIH/3T3 fibroblast cytotoxicity, confirmation, cytotoxicity control, cell-based, cherry-pick, single point, set 2. shares compounds with T cruzi growth-1. NIH/3T3 viability, CellTiter-Glo ATP luminescence, 90 h. inhibition, % at 24.9 µM. 5,600 compounds, 56% hits. AID 651744, 2012;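 active = mean loss of cell viability signal at or above a set limit, and enough replicates individually reaching it; inconclusive = meets only the mean limit or only the replicate share; inactive = meets neither condition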
Hits are given with their value; - = inactive; ? = inconclusive; . = no result given; ! = a repeat was not active.

SMILES	GASC1 inh	IDH1 R132H inh	T cruzi growth-1	T cruzi growth-2	T cruzi growth-3	3T3 cytotox	3T3 cytotox 2
CS(=O)(=O)Nc1ccc2c(c1)[C@@H]1C[C@H](CC(=O)N3CCc4ccccc4C3)O[C@H](CO)[C@@H]1O2	-	-	.	.	.	.	.
Cc1ccc(S(=O)(=O)Nc2ccc3c(c2)C(=O)N([C@@H](C)CO)C[C@H](C)[C@H](CN(C)S(=O)(=O)c2cn(C)cn2)OCCCC[C@H](C)O3)cc1	-	.	-	.	.	.	.
C[C@@H]1CCCCO[C@@H](CN(C)C(=O)C2CCCCC2)[C@H](C)CN([C@@H](C)CO)C(=O)c2cc(NS(=O)(=O)c3ccc(Cl)cc3)ccc2O1	-	.	?	109	-	-	34
COc1ccc(S(=O)(=O)N(C)C[C@@H]2OCCCC[C@@H](C)Oc3ccc(NS(=O)(=O)c4ccccc4)cc3C(=O)N([C@H](C)CO)C[C@H]2C)cc1	-	-	106	109	-	-	-
C[C@H]1CN([C@@H](C)CO)S(=O)(=O)c2ccc(Br)cc2O[C@@H]1CN(C)Cc1ccccc1	-	-	97!	100	-	?	107
C[C@@H]1CN([C@H](C)CO)C(=O)c2cc(C#CC3CCCCC3)cnc2O[C@@H]1CN(C)S(=O)(=O)c1ccccc1	-	-	?	105.8	-	-	91.1
C[C@H](CO)N1C[C@H](C)[C@H](CN(C)C(=O)Nc2ccc(C(F)(F)F)cc2)OCCCC[C@H](C)Oc2ccc(NC(=O)NC3CCCCC3)cc2C1=O	-	.	122.4	?	106.1	-	-
C[C@H]1CN([C@@H](C)CO)S(=O)(=O)c2ccc(C#CCC3CCCC3)cc2O[C@H]1CN(C)C(=O)CC1CC1	-	-	122	?	-	-	104
Cc1ccccc1-c1ccc2c(c1)O[C@@H](CN(C)C(=O)Nc1ccc(C(F)(F)F)cc1)[C@@H](C)CN([C@@H](C)CO)S2(=O)=O	-	-	-	.	.	.	.
CC(=O)Nc1ccc(S(=O)(=O)Nc2cccc(N(C)S(C)(=O)=O)c2)cc1	.	-	.	.	.	.	.
Cc1ccc(S(=O)(=O)Nc2ccc3c(c2)C(=O)N([C@H](C)CO)C[C@H](C)[C@@H](CN(C)S(=O)(=O)c2c(C)noc2C)OCCCC[C@@H](C)O3)cc1	-	.	-	.	.	.	.
C[C@H](CO)N1C[C@H](C)[C@H](CN(C)Cc2ccc(C(=O)O)cc2)Oc2c(NS(=O)(=O)c3cn(C)cn3)cccc2C1=O	-	.	?	-	-	-	-
COc1ccc(NC(=O)Nc2ccc3c(c2)C(=O)N([C@@H](C)CO)C[C@@H](C)[C@H](CN(C)C(=O)CCCN(C)C)OCCCC[C@H](C)O3)cc1	-	.	-	.	.	.	.
C[C@H](CO)N1C[C@H](C)[C@H](CN(C)C(=O)NC2CCCCC2)OCCCC[C@H](C)Oc2ccc(NC(=O)Nc3ccc(C(F)(F)F)cc3)cc2C1=O	-	-	-	.	.	.	.
C/C=C/c1ccc2c(c1)O[C@H](CN(C)C(=O)Nc1ccc(C(F)(F)F)cc1)[C@@H](C)CN([C@H](C)CO)S2(=O)=O	-	-	?	101.7	100.6	36.3	68.0
CCCNC(=O)N(C)C[C@H]1Oc2ncc(C#CC3CCCCC3)cc2C(=O)N([C@H](C)CO)C[C@H]1C	-	.	-	.	.	.	.
Cc1ccc(S(=O)(=O)N[C@@H]2CC[C@@H](CCNC(=O)Cc3ccccn3)O[C@H]2CO)cc1	-	-	?	-	-	-	-
C[C@@H]1CN([C@@H](C)CO)C(=O)CCCn2nncc2CO[C@@H]1CN(C)C(=O)c1ccc2ccn(C)c2c1	-	-	-	.	.	.	.
COc1ccccc1NC(=O)CN(c1ccccc1)S(C)(=O)=O	.	-	.	.	.	.	.
COc1ccccc1S(=O)(=O)N[C@H]1CC[C@@H](CC(=O)N2CCCCC2)O[C@@H]1CO	-	-	-	.	.	.	.
CN(C)C(=O)[C@@H]1[C@@H](CO)[C@@H]2Cn3c(cccc3=O)[C@@H]2N1CCc1ccccc1	-	.	-	.	.	.	.
CCC(=O)NC[C@@H]1[C@@H](c2ccccc2)[C@H](CO)N1C(=O)C1CC1	-	.	-	.	.	.	.
COc1ccc(CN(C)C[C@@H]2OCCCC[C@H](C)Oc3ccc(NC(=O)Nc4ccc5c(c4)OCO5)cc3C(=O)N([C@H](C)CO)C[C@@H]2C)cc1	-	.	101	-	106	-	107
O=C(c1cccc(F)c1)N1CCCCN2[C@H](C1)[C@@H](c1ccc(-c3ccc(F)cc3)cc1)[C@@H]2CO	.	.	-	.	.	.	.
CNC[C@H]1OCCCC[C@@H](C)Oc2ccc(NC(=O)CCC(F)(F)F)cc2C(=O)N([C@H](C)CO)C[C@H]1C	-	-	-	.	.	.	.
SMILES	GASC1 inh	IDH1 R132H inh	T cruzi growth-1	T cruzi growth-2	T cruzi growth-3	3T3 cytotox	3T3 cytotox 2
CCc1csc(N2[C@H](C#N)[C@H](c3ccc(C#Cc4ccc(F)cc4)cc3)[C@H]2CO)n1	-	.	-	.	.	.	.
C[C@@H]1CCCCO[C@@H](CN(C)S(=O)(=O)c2ccc(Cl)cc2)[C@H](C)CN([C@H](C)CO)C(=O)c2cc(NC(=O)Cc3ccccc3)ccc2O1	-	-	116	105	103	-	-
CCCN1[C@@H]2c3ccc(C4=CCCC4)c(=O)n3C[C@@H]2[C@@H](CO)[C@@H]1C(=O)OC	-	.	-	.	.	.	.
COc1ccccc1C#Cc1ccc([C@@H]2[C@H]3CN(C(=O)C4CC4)CCCCN3[C@H]2CO)cc1	.	.	103	109	-	?	102
O=C(C[C@@H]1C[C@@H]2c3cc(NC(=O)C4CCC4)ccc3O[C@@H]2[C@H](CO)O1)NCC(F)(F)F	-	-	-	.	.	.	.
C[C@@H]1CCCCO[C@@H](CN(C)C(=O)Nc2ccccc2)[C@H](C)CN([C@H](C)CO)C(=O)c2cc(NS(=O)(=O)c3ccc(Cl)cc3)ccc2O1	-	.	-	.	.	.	.
C[C@H]1CN([C@@H](C)CO)C(=O)Cc2cc(NC(=O)Cc3ccccc3)ccc2O[C@H]1CN(C)Cc1ccc(-c2ccccc2)cc1	-	-	-	.	.	.	.
CCC(=O)Nc1ccc2c(c1)C(=O)N(C)C[C@H](OC)[C@@H](C)CN(Cc1ccncc1)[C@@H](C)CO2	-	-	?	.	.	.	.
Cc1ccc(-c2cnc3c(c2)C(=O)N([C@@H](C)CO)C[C@@H](C)[C@H](CN(C)CC2CCCCC2)O3)cc1	-	.	110	95	-	-	104
COc1ccc(-c2ccc([C@H]3[C@H](C#N)N(C(=O)C4CC4)[C@H]3CO)cc2)cc1	-	.	-	.	.	.	.
C[C@H](CO)N1C[C@H](C)[C@H](CN(C)C(=O)Nc2ccc(C(F)(F)F)cc2)OCCCC[C@H](C)Oc2ccc(NS(C)(=O)=O)cc2C1=O	-	-	108	107	-	-	-
CO[C@@H]1CN(C)C(=O)c2ccc(NC(=O)Nc3ccccc3F)cc2OC[C@@H](C)N(CCC(F)(F)F)C[C@H]1C	-	-	-	.	.	.	.
C[C@H]1CCCCO[C@@H](CN(C)C(=O)CCCN(C)C)[C@@H](C)CN([C@@H](C)CO)C(=O)c2cc(NC(=O)CCC(F)(F)F)ccc2O1	-	-	-	.	.	.	.
C[C@H]1CN([C@@H](C)CO)S(=O)(=O)c2ccc(-c3cccc(C#N)c3)cc2O[C@H]1CN(C)C(=O)Nc1ccccc1F	-	-	117	103	-	37	64
